The array DNA melting data of Ke et al. (doi:10.1101/2024.01.08.574731)

Experiments:
[1] = folding enthalpy; higher = less favourable; fluorescence melt of hairpins on a sequencing array, two-state fit; conditions: sodium 0.088 M
Procedure, shortened: (§1)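 Bootstrapped two-state fits yielded melting temperature and folding enthalpy for library hairpins. Cy3 fluorescence, with annealed Cy3 and quencher oligos, was imaged on a sequenced MiSeq flow cell in 50 mM Na-HEPES pH 8.0, 25 mM NaCl in 2.5 °C steps up to 60 °C, and normalised to pre-quench Cy3 and to control constructs. Four replicates were combined by inverse variance, and fitted temperatures were raised by 9.35 °C to match UV melts.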

[2] = melting temperature; fluorescence melt of hairpins on a sequencing array, two-state fit, raised by 9.35 °C to match UV melts; conditions: sodium 0.088 M
Procedure, shortened: as §1

Sequence	folding enthalpy [1] [kcal/mol]	Tm [2] [°C]
GCGAGGCGAAAGCATTGC ((.(.((....)).).))	-22.5	54.3
GATCTGCGTACAGATC ((((((....))))))	-36.4	53.9
GCCCTGCGAAAGCAGCGC ((.((((....)))).))	-17.5	56.2
GAGGCTGGAAACAGCTTC ((.((((....)))).))	-19.8	49
GATCCATGTTTGGATC ((((((....))))))	-42.8	53.8
GATGCTGGAAACAGCACC (.(((((....))))).)	-14.4	39.4
GCAACGCGAAAGCCTTGC ((((.((....)).))))	-21.5	47.9
GTAGATGGAAACGTCTAC (((((.(....).)))))	-31.3	43.6
GATCGGCGCACCGATC ((((((....))))))	-37.4	59.9
GCGGACGCGAAAGCGCGC (((..(((....))))))	-17.1	62
GATAATGGAAACGTTATC (((((.(....).)))))	-29.4	34.6
GGTACCGGAAACGATACC ((((.((....)).))))	-31.9	42.7
GCGTCGCGAAAGCTAGGC ((.(.((....)).).))	-20.9	36.8
GAAGTCGGAAACAACTTC (((((.(....).)))))	-27.2	33.4
GAGACGGGAAACCGCCTC (((.(((....))).)))	-33.7	49.1
GTTTCAGGAAACTGGAAC (((.(((....))).)))	-26.4	43.3
GTAAATGAAAATTTAC ((((((....))))))	-26.1	37.2
GATCATTCCGATGATC ((((((....))))))	-41.3	49.1
GCCACGGGAAACCGCGGC (((.(((....))).)))	-44.5	59.1
GATCGATATTCGATC ((((((...))))))	-30.3	52.6
GCGGTTCCCCGC ((((....))))	-21	60.8
GTCTAGCGAAAGCTTGAC (((.(((....))).)))	-28.7	54.2
GCGTCATAACGC ((((....))))	-23.4	53.3
GACACGCCGAAAGGCGTC (((..(((....))))))	-6.56	33.8

Sequence	folding enthalpy [1] [kcal/mol]	Tm [2] [°C]
GGTTAAGCGAAAGCTACC (((..(((....))))))	-18.2	39.4
GCGATGCGAAAGCATGGC ((.((((....)))).))	-21.2	64.6
GATCCGAAACGGATC ((((((...))))))	-35.4	57
GTACTGGGAAACTAGTAC (((((.(....).)))))	-36.8	42.2
GATCCCGCCGGGGATC ((((((....))))))	-37.7	63.1
GTTATTCGAAAGAAAAAC (((.(((....))).)))	-19.6	29.9
GGGAACGAAAGTTTCCC ((((((....))).)))	-31.5	52.9
GCGACGTATCGC ((((....))))	-14.6	50.5
GTTGTTGGAAACAACAAC (((((((....)))))))	-41.5	58.6
GATCCCGAGCGGGATC ((((((....))))))	-40.5	61.6
GGCGTACGAAAGTATGCC (((.(((....))).)))	-41.9	65.5
GCGACTTTTCGC ((((....))))	-21.6	49
GATCACCACAGTGATC ((((((....))))))	-40.4	57.4
GTAACCGAAAGGTGTAC ((((((....))).)))	-19.5	41.3
GACTCGGGAAACTGAGTC (((((.(....).)))))	-37.2	52.7
CGATCCCGGAAACGGTCG (((..(((....))))))	-19.9	30.7
GCCGTGGGAAACTACGGC (((((.(....).)))))	-42.8	61.1
GATCTGCCAGCAGATC ((((((....))))))	-38.6	57.7
GAAGGCGAAAGCCTTTC ((((((....))).)))	-10.6	53.7
GCAAGGCGAAAGCATTGC ((((.((....)).))))	-38.2	67.2
GCCCTCCGAAAGGAGGC (((.(((....))))))	-11.9	61.2
GGCCAGGGAAACCTGACC ((.((((....)))).))	-34.4	48.3
GGATCTGGAAACAGGTTC (.(.(((....))).).)	-14.1	30.5
GATCCAGGGTGGATC ((((((...))))))	-31.5	49.3

Sequence	folding enthalpy [1] [kcal/mol]	Tm [2] [°C]
GAGCTAGGAAACCAGCTC (((((.(....).)))))	-39.1	46.3
GAGCGCCCGAAAGGGCTC (((..(((....))))))	-6.69	29.4
GAGAAGGGAAACCTCCTC (((.(((....))).)))	-17.7	28.8
GATACACGAAAGTGGATC (((.(((....))).)))	-37.4	56.6
GTTTACGAAAGTACAAAC ((((((....)))..)))	-10.6	26.2
GAAACTGGAAACGGTTTC (((((.(....).)))))	-34.5	44.5
GGTCTCGAAAGAGACACC ((((((....)))..)))	-9.21	48.4
GTCAACGGAAACGCTGAC ((((.((....)).))))	-35.8	46.4
GGAATCGGAAACGGTTCC ((((.((....)).))))	-44.5	52.2
GGGCAAGAAATTGCCC ((((((....))))))	-33.9	63.6
GTCTCCTCGAAAGAGGAC (((..(((....))))))	-9.88	32
GATCCGAGGCGGATC ((((((...))))))	-43.4	56.8
GCTCTCTCGAAAGAGAGC (((..(((....))))))	-26.9	60.3
GTATTGCGAAAGCACTAC (((.(((....))).)))	-21.5	39.4
GATCAGCGGGCTGATC ((((((....))))))	-38.8	63.8
GTGAGCGAAAGCTACAC ((((((....))).)))	-16.1	49.1
CGACTGAAAAGTCG (((((....)))))	-26.5	58.5
GAAAGGGGAAACTCTTTC (((((.(....).)))))	-25	36.3
GCGTCGAACGC ((((...))))	-18.2	50.3
GACCGCCGAAAGGCCGTC (((.(((....))).)))	-18.8	50.7
GATGTCCGAAAGGAGATC (((.(((....))).)))	-28.9	50.3
GGATTTGGAAACAAGTCC (((.(((....))).)))	-31.5	42.7
GTGGAAGGAAACTTCCAC (((((((....)))))))	-42.7	62
GATCCAGTTATGGATC ((((((....))))))	-46.4	58.4

Sequence	folding enthalpy [1] [kcal/mol]	Tm [2] [°C]
GTAGACTCGAAAGAGTAC (((..(((....))))))	-13.9	31.2
GCGAAAGCGAAAGCTCGC (((..(((....))))))	-24.2	56.3
AGCGGGAAACCGCT (((((....)))))	-19.1	67.1
GATCAATCATTTGATC ((((((....))))))	-37.3	45.5
GACACAGGAAACCGTGTC (((((.(....).)))))	-41.1	48.4
GATCCTGAAGAGGATC ((((((....))))))	-36.2	55.4
GCGAAGGCTCGC ((((....))))	-14.4	46.9
GGGGTCGAAAGACGCCC ((((((....))).)))	-18.8	57.7
CGGACGGAAACGTGACCG ((((((....)))..)))	-25	38.3
GGCGGGGCGAAAGCCGCC (((..(((....))))))	-19.9	68.6
GTTCAGGGAAACTTGAAC (((((.(....).)))))	-22.8	40.7
GATCATTCCCATGATC ((((((....))))))	-42.6	46.8
GGTCCCGAAAGGGCTACC ((((((....)))..)))	-10.9	39.8
GCTATCCGAAAGGAAGC (((.(((....))))))	-23.2	46
GATGACGAAAGTCATATC ((((((....)))..)))	-14	50
CGGCCGGAAACGGCTCCG ((((((....)))..)))	-8.35	33.7
GGGTTCGGAAACGAGCTC (.(.(((....))).).)	-24	37.8
GATTCGCGAAAGCGTATC (((.(((....))).)))	-20.6	48.8
GGGTTCGCGAAAGCGCCC (((..(((....))))))	-15.3	43.6
GATCAAACATTTGATC ((((((....))))))	-30.2	42.4
GATGCCCGAAAGGGGATC (((.(((....))).)))	-21.9	59
